According to ChEMBL document CHEMBL1154352, “Toll-like receptor 7 selective synthetic oligoribonucleotide agonists: synthesis and structure-activity relationship studies” (J Med Chem, 2009):
Calls of active or inactive are those of the source. The calls are words filed in the database; no cut-off is given here.

Legend:
[1] = target: T1, Toll-like receptor 7 (Homo sapiens) (UniProt Q9NYK1); assay: Activation of human TLR7 expressed in HEK293XL assessed as fold induction of NF-kappaB activity at 50 ug/ml after 18 hrs by reporter gene assay relative to control
T1 sequence (whole entry): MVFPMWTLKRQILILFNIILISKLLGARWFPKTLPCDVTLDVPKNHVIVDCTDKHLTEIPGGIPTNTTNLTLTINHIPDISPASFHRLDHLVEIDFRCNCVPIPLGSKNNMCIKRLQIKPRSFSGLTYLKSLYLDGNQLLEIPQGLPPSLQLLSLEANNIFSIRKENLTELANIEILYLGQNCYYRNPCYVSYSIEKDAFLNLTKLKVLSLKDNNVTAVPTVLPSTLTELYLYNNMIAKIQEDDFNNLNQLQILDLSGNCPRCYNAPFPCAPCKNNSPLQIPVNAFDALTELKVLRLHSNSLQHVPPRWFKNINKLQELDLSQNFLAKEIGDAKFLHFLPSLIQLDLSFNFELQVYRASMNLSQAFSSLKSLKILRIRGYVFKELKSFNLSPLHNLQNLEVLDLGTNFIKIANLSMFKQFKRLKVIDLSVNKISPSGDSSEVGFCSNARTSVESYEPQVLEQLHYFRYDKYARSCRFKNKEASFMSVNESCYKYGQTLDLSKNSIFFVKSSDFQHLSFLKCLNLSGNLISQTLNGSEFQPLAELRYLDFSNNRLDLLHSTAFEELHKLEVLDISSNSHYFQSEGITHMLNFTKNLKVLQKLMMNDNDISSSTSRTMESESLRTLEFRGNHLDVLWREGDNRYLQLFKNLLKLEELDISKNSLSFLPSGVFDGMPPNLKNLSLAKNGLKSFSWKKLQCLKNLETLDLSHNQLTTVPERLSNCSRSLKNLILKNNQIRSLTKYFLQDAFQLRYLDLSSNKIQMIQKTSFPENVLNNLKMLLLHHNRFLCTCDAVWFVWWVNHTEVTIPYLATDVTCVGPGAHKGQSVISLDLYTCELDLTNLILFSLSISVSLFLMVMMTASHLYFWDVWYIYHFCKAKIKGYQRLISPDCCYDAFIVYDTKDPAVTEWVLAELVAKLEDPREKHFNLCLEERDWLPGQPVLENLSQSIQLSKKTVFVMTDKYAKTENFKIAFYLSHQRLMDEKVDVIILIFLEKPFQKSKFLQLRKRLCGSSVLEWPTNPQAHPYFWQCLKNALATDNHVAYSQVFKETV
Summary of the method: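 HEK293 cells stably expressing human TLR7 or TLR8, transiently transfected with SEAP reporter plasmid; medium replaced, SIMRA compounds added, 18 h incubation. Supernatant SEAP measured by QuantiBlue; expressed as fold increase in NF-κB activity over PBS control. Tabulated data at 50 μg/mL, representative of three independent experiments.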

[2] = target: T2, Toll-like receptor 9 (Mus musculus) (UniProt Q9EQU3); assay: Activation of mouse TLR9 expressed in HEK293 assessed as induction of NF-kappaB activity reporter gene assay; assay type: cell-based
T2 sequence (whole entry): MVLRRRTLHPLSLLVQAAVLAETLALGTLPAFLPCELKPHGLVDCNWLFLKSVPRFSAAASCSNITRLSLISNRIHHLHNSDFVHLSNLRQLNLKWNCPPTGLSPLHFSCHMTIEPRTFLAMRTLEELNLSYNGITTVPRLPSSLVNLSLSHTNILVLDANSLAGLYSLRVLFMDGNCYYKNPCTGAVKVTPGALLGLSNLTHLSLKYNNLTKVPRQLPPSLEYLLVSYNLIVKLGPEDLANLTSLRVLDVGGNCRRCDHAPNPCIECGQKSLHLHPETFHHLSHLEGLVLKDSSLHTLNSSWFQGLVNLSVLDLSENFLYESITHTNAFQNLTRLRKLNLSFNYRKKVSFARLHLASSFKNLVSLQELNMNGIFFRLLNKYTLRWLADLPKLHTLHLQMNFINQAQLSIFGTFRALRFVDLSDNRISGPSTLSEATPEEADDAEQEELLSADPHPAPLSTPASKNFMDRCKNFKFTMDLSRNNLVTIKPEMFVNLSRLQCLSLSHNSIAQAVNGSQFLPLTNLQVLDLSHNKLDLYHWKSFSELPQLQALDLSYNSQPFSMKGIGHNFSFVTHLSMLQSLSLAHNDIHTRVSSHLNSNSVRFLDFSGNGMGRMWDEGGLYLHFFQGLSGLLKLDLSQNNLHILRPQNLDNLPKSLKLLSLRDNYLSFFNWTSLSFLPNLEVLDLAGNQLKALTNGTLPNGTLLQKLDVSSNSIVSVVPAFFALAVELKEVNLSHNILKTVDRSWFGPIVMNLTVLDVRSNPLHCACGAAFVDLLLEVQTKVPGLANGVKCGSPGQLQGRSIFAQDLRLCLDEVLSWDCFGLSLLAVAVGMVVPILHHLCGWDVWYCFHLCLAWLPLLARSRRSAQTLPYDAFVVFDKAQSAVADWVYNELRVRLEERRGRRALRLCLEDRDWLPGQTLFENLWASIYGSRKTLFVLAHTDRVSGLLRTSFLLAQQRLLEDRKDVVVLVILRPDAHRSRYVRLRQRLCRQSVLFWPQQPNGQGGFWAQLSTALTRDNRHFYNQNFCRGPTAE

[3] = organism: Homo sapiens; assay: Immunostimulatory activity in human pDC assessed as induction of IFNalpha at 100 ug/ml after 24 hrs; assay type: functional
Summary of the method: (§1)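 Human pDCs plated at 1 × 10^6 cells/mL; compounds in PBS added, 37 °C for 24 h; supernatant cytokines/chemokines by human Luminex multiplex kit.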

[4] = test system: PBMC; assay: Immunomodulatory activity in human PBMC assessed as induction of TNFalpha at 100 ug/ml after 24 hrs; assay type: functional, cell-based
Summary of the method: (§2)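 Human PBMCs plated at 5 × 10^6 cells/mL; compounds dissolved in PBS added at various concentrations, 37 °C for 24 h. Supernatant cytokines/chemokines quantified with human Luminex multiplex kit.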

[5] = test system: PBMC; assay: Immunomodulatory activity in human PBMC assessed as induction of IL12 at 50 ug/ml after 24 hrs; assay type: functional, cell-based; summary of the method: as §2
[6] = test system: PBMC; assay: Immunomodulatory activity in human PBMC assessed as induction of MCP1 at 50 ug/ml after 24 hrs; assay type: functional, cell-based; summary of the method: as §2
[7] = test system: PBMC; assay: Immunomodulatory activity in human PBMC assessed as induction of IL6 at 50 ug/ml after 24 hrs; assay type: functional, cell-based; summary of the method: as §2
[8] = test system: PBMC; assay: Immunomodulatory activity in human PBMC assessed as induction of IL1-beta at 50 ug/ml after 24 hrs; assay type: functional, cell-based; summary of the method: as §2
[9] = organism: Homo sapiens; assay: Immunostimulatory activity in human pDC assessed as induction of IP10 at 100 ug/ml after 24 hrs; assay type: functional; summary of the method: as §1
[10] = organism: Homo sapiens; assay: Immunostimulatory activity in human pDC assessed as induction of IL6 at 100 ug/ml after 24 hrs; assay type: functional; summary of the method: as §1
[11] = organism: Homo sapiens; assay: Immunostimulatory activity in human mDC assessed as induction of IL6 at 100 ug/ml after 24 hrs; assay type: functional
Summary of the method: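 Human mDCs isolated from PBMCs by CD19+ B-cell depletion then BDCA1 positive selection; plated at 1 × 10^6 cells/mL, compounds in PBS, 37 °C for 24 h; supernatant cytokines by human Luminex multiplex. Representative of four independent experiments.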

SMILES | fold change (FC) [1] | Activity [2] | Activity [3] | Activity [4] [pg/mL] | Activity [5] [pg/mL] | Activity [6] [pg/mL] | Activity [7] [pg/mL] | Activity [8] [pg/mL] | Activity [9] | Activity [10] | Activity [11]
Nc1ccn([C@@H]2O[C@H](COP(=O)(S)O[C@H]3[C@@H](O)[C@H](n4cnc5c(N)ncnc54)O[C@@H]3CO)[C@@H](OP(=O)(S)OC[C@H]3O[C@@H](n4ccc(=O)[nH]c4=O)[C@H](O)[C@@H]3OP(=O)(S)OC[C@H]3O[C@@H](n4ccc(=O)[nH]c4=O)[C@H](O)[C@@H]3OP(=O)(S)OC[C@H]3O[C@@H](n4ccc5c(=O)[nH]c(N)nc54)[C@H](O)[C@@H]3OP(=O)(S)OC[C@H]3O[C@@H](n4cnc5c(N)ncnc54)[C@H](O)[C@@H]3OP(=O)(S)OC[C@H]3O[C@@H](n4cnc5c(N)ncnc54)[C@H](O)[C@@H]3OP(=O)(S)OC[C@H]3O[C@@H](n4ccc5c(=O)[nH]c(N)nc54)[C@H](O)[C@@H]3OP(=O)(S)OC[C@H]3O[C@@H](n4ccc(N)nc4=O)[C@H](O)[C@@H]3OP(=O)(S)OC[C@H]3O[C@@H](n4ccc(=O)[nH]c4=O)[C@H](O)[C@@H]3OP(=O)(S)OC[C@H]3O[C@@H](n4ccc(=O)[nH]c4=O)[C@H](O)[C@@H]3OP(=O)(S)OCC(O)COP(=O)(S)O[C@H]3[C@@H](O)[C@H](n4ccc(=O)[nH]c4=O)O[C@@H]3COP(=O)(S)O[C@H]3[C@@H](O)[C@H](n4ccc(=O)[nH]c4=O)O[C@@H]3COP(=O)(S)O[C@H]3[C@@H](O)[C@H](n4ccc(N)nc4=O)O[C@@H]3COP(=O)(S)O[C@H]3[C@@H](O)[C@H](n4ccc5c(=O)[nH]c(N)nc54)O[C@@H]3COP(=O)(S)O[C@H]3[C@@H](O)[C@H](n4cnc5c(N)ncnc54)O[C@@H]3COP(=O)(S)O[C@H]3[C@@H](O)[C@H](n4cnc5c(N)ncnc54)O[C@@H]3COP(=O)(S)O[C@H]3[C@@H](O)[C@H](n4ccc5c(=O)[nH]c(N)nc54)O[C@@H]3COP(=O)(S)O[C@H]3[C@@H](O)[C@H](n4ccc(=O)[nH]c4=O)O[C@@H]3COP(=O)(S)O[C@H]3[C@@H](O)[C@H](n4ccc(=O)[nH]c4=O)O[C@@H]3COP(=O)(S)O[C@H]3[C@@H](O)[C@H](n4ccc(N)nc4=O)O[C@@H]3COP(=O)(S)O[C@H]3[C@@H](O)[C@H](n4cnc5c(N)ncnc54)O[C@@H]3CO)[C@H]2O)c(=O)n1 (some centres not stated) | 23.7 | inactive | Active | 170 | 354 | 52900 | 2730 | 261 | Active | Active | Active
Nc1ccn([C@@H]2O[C@H](COP(=O)(S)O[C@H]3[C@@H](O)[C@H](n4cnc5c(N)ncnc54)O[C@@H]3CO)[C@@H](OP(=O)(S)OC[C@H]3O[C@@H](n4ccc(=O)[nH]c4=O)[C@H](O)[C@@H]3OP(=O)(S)OC[C@H]3O[C@@H](n4ccc(=O)[nH]c4=O)[C@H](O)[C@@H]3OP(=O)(S)OC[C@H]3O[C@@H](n4ccc5c(=O)[nH]c(N)nc54)[C@H](O)[C@@H]3OP(=O)(S)OC[C@H]3O[C@@H](n4cnc5c(N)ncnc54)[C@H](O)[C@@H]3OP(=O)(S)OC[C@H]3O[C@@H](n4ccc(N)nc4=O)[C@H](O)[C@@H]3OP(=O)(S)OC[C@H]3O[C@@H](n4ccc5c(=O)[nH]c(N)nc54)[C@H](O)[C@@H]3OP(=O)(S)OC[C@H]3O[C@@H](n4cnc5c(N)ncnc54)[C@H](O)[C@@H]3OP(=O)(S)OC[C@H]3O[C@@H](n4ccc(=O)[nH]c4=O)[C@H](O)[C@@H]3OP(=O)(S)OC[C@H]3O[C@@H](n4ccc(=O)[nH]c4=O)[C@H](O)[C@@H]3OP(=O)(S)OCC(O)COP(=O)(S)O[C@H]3[C@@H](O)[C@H](n4ccc(=O)[nH]c4=O)O[C@@H]3COP(=O)(S)O[C@H]3[C@@H](O)[C@H](n4ccc(=O)[nH]c4=O)O[C@@H]3COP(=O)(S)O[C@H]3[C@@H](O)[C@H](n4cnc5c(N)ncnc54)O[C@@H]3COP(=O)(S)O[C@H]3[C@@H](O)[C@H](n4ccc5c(=O)[nH]c(N)nc54)O[C@@H]3COP(=O)(S)O[C@H]3[C@@H](O)[C@H](n4ccc(N)nc4=O)O[C@@H]3COP(=O)(S)O[C@H]3[C@@H](O)[C@H](n4cnc5c(N)ncnc54)O[C@@H]3COP(=O)(S)O[C@H]3[C@@H](O)[C@H](n4ccc5c(=O)[nH]c(N)nc54)O[C@@H]3COP(=O)(S)O[C@H]3[C@@H](O)[C@H](n4ccc(=O)[nH]c4=O)O[C@@H]3COP(=O)(S)O[C@H]3[C@@H](O)[C@H](n4ccc(=O)[nH]c4=O)O[C@@H]3COP(=O)(S)O[C@H]3[C@@H](O)[C@H](n4ccc(N)nc4=O)O[C@@H]3COP(=O)(S)O[C@H]3[C@@H](O)[C@H](n4cnc5c(N)ncnc54)O[C@@H]3CO)[C@H]2O)c(=O)n1 (some centres not stated) | 16.6 | inactive | Active | 115 | 360 | 49100 | 2380 | 218 | Active | Active | Active
